# Compound activity deposited in PubChem by The Scripps Research Institute Molecular Screening Center.
# An excerpt weighted towards active compounds, which were near 2.2% of everything screened.
# NR2E3 ag-1: agonists of human NR2E3 nuclear receptor | inhibition of corepressor binding, % at 3.98 µM | CHO-S Gal4-NCOR/VP16-NR2E3 two-hybrid, luciferase | 0.35% of 360,000 active;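 active = inhibition above the mean of all tested compounds plus 3 SD, cut at about 70% in these data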;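 also: 0% = DMSO with NR2E3 transfected cells and 100% = cells lacking NR2E3 construct; higher means lower luciferase signal from less NR2E3 corepressor binding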
# GalR3 antag: antagonists of human GalR3. O60755. HEK293 GalR3-CNG cAMP membrane potential fluorescence; galR3 body fused to GalR1 C-terminus. inhibition, % at 3 µM. 0.44% of 360,000 active. AID 651719;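 active = inhibition above the screen-wide average plus 3 SD, cut at about 13% in these data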;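 also: forskolin and galanin both at EC90 stimulate the cells; cAMP rise reported by CNG channel membrane potential dye signal; 0% = forskolin plus galanin with DMSO and 100% = forskolin alone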
# NR2E3 ag-2: activates human photoreceptor nuclear receptor NR2E3; inhibition of corepressor binding, % at 4.78 µM; GST-NR2E3/biotin-RetCOR TR-FRET, 1536-well; AID 2300; Q9Y5X4; 0.12% of 320,000 active;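 active = percent inhibition above the cutoff of mean plus 3 SD of all tested compounds, set per screening campaign, cut at about 20% in these data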;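 also: 0% = DMSO wells and 100% = biotin wells as full block of FRET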
#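 Material: NR2E3–RetCOR corepressor complex / Amount: 1.35 nM GST-NR2E3 / Medium: Tris pH 7.5 / Compound: single nominal compound dose of 4.8 µM / Incubation: 5 h at 4 °C / Technique: TR-FRET, Eu(K)-anti-GST donor, streptavidin-D2 acceptor, ex 340, em 617/671 nm / Read-out basis: percent loss of FRET ratio relative to control wells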
# COUP-TFII inh: NR2F2 (human) inhibition, primary screen. P24468. inhibition, % at 8.6 µM. HEK293T NGFI-A luciferase reporter, luminescence. 0.7% of 370,000 active. AID 686940;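 active = inhibition above a per-plate cutoff, mean inhibition of test wells between control levels plus 3 SD, cut at about 38% in these data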;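 also: cells cotransfected with COUP-TFII expression vector driving the NGFI-A reporter; 0% = median of COUP-TF2 test wells and 100% = reporter-only cells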
# Target sequence (P24468 whole entry, looked up): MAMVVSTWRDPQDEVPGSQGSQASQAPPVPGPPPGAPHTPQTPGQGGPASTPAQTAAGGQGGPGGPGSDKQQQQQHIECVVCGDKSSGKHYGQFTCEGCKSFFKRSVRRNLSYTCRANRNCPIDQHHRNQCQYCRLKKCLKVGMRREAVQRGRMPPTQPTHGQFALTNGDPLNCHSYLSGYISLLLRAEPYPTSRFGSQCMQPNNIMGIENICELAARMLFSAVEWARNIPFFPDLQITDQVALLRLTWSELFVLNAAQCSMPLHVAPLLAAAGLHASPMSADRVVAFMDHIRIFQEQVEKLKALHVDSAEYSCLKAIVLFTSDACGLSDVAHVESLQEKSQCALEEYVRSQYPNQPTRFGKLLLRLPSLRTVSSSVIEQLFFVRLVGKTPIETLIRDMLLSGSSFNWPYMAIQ
# SMARCA2 activ: activators of SMARCA2 function | MG213 cells, MMTV-luciferase reporter, dexamethasone, overnight | 1% of 370,000 active | activation, % at 9.1 µM; in the data active = activation above about 7.8%;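 also: 0% = vehicle wells and 100% = reference activator wells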
# GalR3 antag conf: confirmation of human galanin receptor 3 antagonists | shares compounds with GalR3 antag | HEK293 GalR3 CNG cAMP biosensor, membrane potential fluorescence; galR3 fused to GalR1 carboxy tail; challenged with forskolin and galanin at EC90 | inhibition, % at 3 µM | 59% of 1,600 active | AID 652245;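 active = inhibition above the primary screen's cutoff, the mean inhibition of all screened compounds plus 3 SD, cut at about 13% in these data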;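 also: 0% = forskolin plus galanin and 100% = forskolin alone with DMSO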
# HEK-CNG parental: counter-screen for GalR3 antagonists: nonspecific agonists in parental HEK-CNG cells. shares compounds with GalR3 antag. HEK293-CNG parental cells, cAMP membrane potential fluorescence; normalised: DMSO wells 0%, forskolin wells 100%. activation, % at 3 µM. 10% of 1,600 active. AID 652268; in the data active = activation above about 1.3%
# Starred values were filed as active, the others as inactive; . = no result shown.
SMILES,NR2E3 ag-1,GalR3 antag,NR2E3 ag-2,COUP-TFII inh,SMARCA2 activ,GalR3 antag conf,HEK-CNG parental
C[C@H]1C[C@H]2[C@@H]3CCC4=CC(=O)C=C[C@]4(C)[C@@]3(F)[C@@H](O)C[C@]2(C)[C@@]1(O)C(=O)CO,23,28*,1,-51,3,44*,3.9*
N/C(=N\OC(=O)Cc1cccc2ccccc12)c1ccccn1,-96,-7,5,-59,4,.,.
N#Cc1c(N)nc(SCc2ccccn2)c(C#N)c1-c1cccs1,28,75*,-2,-24,0,49*,2.5*
CCOc1ccc(S(=O)(=O)N2CCN(S(=O)(=O)c3ccc(C(C)=O)cc3)CC2)cc1,-26,-7,-2,-3,0,.,.
COc1ccccc1NC(=S)OCCN1CCCC12CCC(c1ccccc1)CC2 (centres undefined),.,.,.,-4,.,.,.
O=C(COc1cc(Cl)c(Cl)cc1Cl)Nc1ccncc1,-11,13*,-2,-28,-1,9,0
COCCN(Cc1cc2cc(C)ccc2[nH]c1=O)S(=O)(=O)c1ccc(Cl)cc1,-12,73*,-2,5,-2,4,0
O=C(Nc1sc2c(c1-c1nc3ccccc3s1)CCNC2)C(F)(F)F,.,.,.,-5,.,.,.
Cc1cccc(-c2cccc3c4c([nH]c23)[C@@H]2C[C@H](N(C)C(=O)Nc3ccccc3C)[C@H]([C@H](C)O)C(=O)N2CC4)c1,.,.,.,5,-4,.,.
Cc1ccc(NC(=O)CCNS(=O)(=O)c2ccc3c(c2)oc(=O)n3C)cc1,-22,-7,1,8,-2,.,.
N=C1/C(=C/c2ccc(-c3cccc(C(=O)O)c3)o2)C(=O)N=C2SC=C(c3ccccc3)N12,-59,0,3,7,7,.,.
COP(=O)(CC(=O)OC(C)(C)C)C(CC(C)C)NC(=O)OCc1ccccc1 (centres undefined),.,.,.,4,-1,.,.
CC(=O)c1c(C)[nH]c(C(=O)OCC(=O)NCc2ccc(Cl)cc2)c1C,7,-8,1,30,-2,.,.
O=[N+]([O-])c1cccc(S(=O)(=O)c2ccc(N3CCCCC3)c([N+](=O)[O-])c2)c1,-11,-6,1,14,-4,.,.
COc1ccc(C2=NS(=O)(=O)N(C)C(C(=O)NCc3ccccc3)=C2)cc1OC,-6,.,6,3,0,.,.
O=[N+]([O-])c1cc(S(=O)(=O)c2ccc(N3CCCCC3)c([N+](=O)[O-])c2)ccc1N1CCCCC1,5,27*,-1,23,-2,0,2.2*
O=C1NC(c2ccccc2)=N/C1=C/c1ccco1,-60,-5,-9,-30,5,.,.
COc1cc(/C=N/NC(=S)N/N=C/c2cc(OC)c(OC)c(OC)c2)cc(OC)c1OC,-4,20*,-4,-35,4,16*,0
Cc1ccc(Cc2c(-c3ccc(C)cc3)nc3cc(C)ccn23)cc1,-141,-9,.,-25,3,.,.
CCC[C@H]1[C@@H](OC(=O)NCc2ccc(Cl)c(Cl)c2)CC[C@@]23CCCN2C(=O)CCC[C@@H]13,.,.,.,26,.,.,.
CCOC(=O)CCCCC(=O)c1[nH]c(=O)[nH]c1CSc1nnc2c3ccccc3n(C(C)C)c2n1,8,31*,-22,6,0,18*,0
O=c1cc(-c2ccc(O)c(O)c2)oc2cc(O)c([C@@H]3O[C@H](CO)[C@@H](O)[C@H](O)[C@H]3O)c(O)c12,-21,-2,.,-2,0,.,.
Cc1cccc(-c2nc3ccccc3c(=O)n2NC(=O)/C=C/c2ccc([N+](=O)[O-])cc2)c1,-18,45*,-2,-22,-1,34*,0
COC(=O)C1CN(Cc2cn(CCOC(C)=O)nn2)CCS(=O)(=O)N1Cc1ccccc1 (centres undefined),.,.,.,-4,-1,.,.
CC1(C)CC(=O)C2=C(C1)NC1=C(C(=O)c3ccccc31)C2c1ccc(O)cc1 (centres undefined),-3,34*,-5,1,-3,60*,-1
COc1cc(/C=N\n2nnnc2N)ccc1OCc1ccc(F)cc1,-10,21*,3,-29,0,25*,1
